Reference: paper PMC5114172 (Journal of applied toxicology : JAT, 2016)

Assays:
Assay type in all cases: cell-based, human
[1] = system: monocyte-depleted PBMCs; test: Cell viability, trypan blue exclusion; conditions: for Percent Viable Cells / decrease in viability: MD-PBMCs
[2] = system: PBMCs with Granulocytes; test: Cell viability, trypan blue exclusion; conditions: for Percent Viable Cells: PBMCs with Granulocytes
[3] = system: Granulocytes; test: Cell viability, trypan blue exclusion; conditions: for Percent Viable Cells: Granulocytes
[4] = system: PBMCs; test: IL-1β secretion assay; conditions: for Interleukin 1 beta secreted: donor F148, 24 h
Procedure, shortened: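 NK cells, MD-PBMCs, PBMCs or granulocytes (1.5 million/mL) or PBMC+granulocytes (0.75 million/mL each), per donor, exposed 24 h, 48 h or 6 days to 0.05–5 μM test compound diluted from DMSO stock, with DMSO controls. Supernatants kept at −70 °C. IL-1β by sandwich ELISA: HRP detection antibody, acid-stopped substrate, A450 against standards. Detection limit 3 pg/mL; triplicates; ANOVA then t test versus control, p<0.05.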

## CCC[CH2][Sn][CH2]CCC [DBT, Dibutyltin]
[1]; MD-PBMC, 24 h, 5 μM DBT
  average decrease in viability: 15%
[1]; 24 h, 0.05 μM DBT
  Percent Viable Cells: 98±2%
[1]; 24 h, 0.1 μM DBT
  Percent Viable Cells: 98±1%
[1]; 24 h, 0.25 μM DBT
  Percent Viable Cells: 97±1%
[1]; 24 h, 0.5 μM DBT
  Percent Viable Cells: 91±8%
[1]; 24 h, 1 μM DBT
  Percent Viable Cells: 92±4%
[1]; 24 h, 2.5 μM DBT
  Percent Viable Cells: 74±15 %
[1]; 24 h, 5 μM DBT
  Percent Viable Cells: 80±9 %
[1]; 24 h, 2.5 and 5 μM DBT
  decrease in viability: 15%
[1]; 48 h, 0.05 μM DBT
  Percent Viable Cells: 96±2%
[1]; 48 h, 0.1 μM DBT
  Percent Viable Cells: 97±1 %
[1]; 48 h, 0.25 μM DBT
  Percent Viable Cells: 96±2%
[1]; 48 h, 0.5 μM DBT
  Percent Viable Cells: 94±3%
[1]; 48 h, 1 μM DBT
  Percent Viable Cells: 80±11 %
[1]; 48 h, 2.5 μM DBT
  Percent Viable Cells: 56±20 %
  decrease in viability: 38%
[1]; 48 h, 5 μM DBT
  Percent Viable Cells: 55±10 %
  decrease in viability: 35%
[1]; 6 day, 0.05 μM DBT
  Percent Viable Cells: 89±8%
[1]; 6 day, 0.1 μM DBT
  Percent Viable Cells: 86±7%
[1]; 6 day, 0.25 μM DBT
  Percent Viable Cells: 81±13%
[1]; 6 day, 0.5 μM DBT
  Percent Viable Cells: 67±13 %
[1]; 6 day, 1 μM DBT
  Percent Viable Cells: 52±11 %
[1]; 6 day, 2.5 μM DBT
  Percent Viable Cells: 47±9 %
[1]; 6 day, 5 μM DBT
  Percent Viable Cells: 52±8 %
[2]; PBMC+granulocytes, 24 h, 5 μM DBT
  average decrease in viability: 16%
[2]; 24 h, 0.05 μM DBT
  Percent Viable Cells: 94±3%
[2]; 24 h, 0.1 μM DBT
  Percent Viable Cells: 93±6%
[2]; 24 h, 0.25 μM DBT
  Percent Viable Cells: 93±4%
[2]; 24 h, 0.5 μM DBT
  Percent Viable Cells: 94±5%
[2]; 24 h, 1 μM DBT
  Percent Viable Cells: 88±6%
[2]; 24 h, 2.5 μM DBT
  Percent Viable Cells: 84±8%
[2]; 24 h, 5 μM DBT
  Percent Viable Cells: 77±4 %
[2]; 48 h, 0.05 μM DBT
  Percent Viable Cells: 93±5%
[2]; 48 h, 0.1 μM DBT
  Percent Viable Cells: 94±2%
[2]; 48 h, 0.25 μM DBT
  Percent Viable Cells: 93±5%
[2]; 48 h, 0.5 μM DBT
  Percent Viable Cells: 92±2%
[2]; 48 h, 1 μM DBT
  Percent Viable Cells: 88±10%
[2]; 48 h, 2.5 μM DBT
  Percent Viable Cells: 50±29%
[2]; 48 h, 5 μM DBT
  Percent Viable Cells: 49±12 %
[2]; 6 day, 0.05 μM DBT
  Percent Viable Cells: 80±7%
[2]; 6 day, 0.1 μM DBT
  Percent Viable Cells: 72±10%
[2]; 6 day, 0.25 μM DBT
  Percent Viable Cells: 74±8%
[2]; 6 day, 0.5 μM DBT
  Percent Viable Cells: 54±10 %
[2]; 6 day, 1 μM DBT
  Percent Viable Cells: 50±12 %
[2]; 6 day, 2.5 μM DBT
  Percent Viable Cells: 32±15 %
[2]; 6 day, 5 μM DBT
  Percent Viable Cells: 37±10 %
[2]; PBMCs+granulocytes, 24 h, 0.05–2.5 μM DBT
  effect on viability compared to the control: no effect
[3]; 24 h, 0.05 μM DBT
  Percent Viable Cells: 90±8%
[3]; 24 h, 0.1 μM DBT
  Percent Viable Cells: 92±5%
[3]; 24 h, 0.25 μM DBT
  Percent Viable Cells: 95±3%
[3]; 24 h, 0.5 μM DBT
  Percent Viable Cells: 94±3%
[3]; 24 h, 1 μM DBT
  Percent Viable Cells: 94±2%
[3]; 24 h, 2.5 μM DBT
  Percent Viable Cells: 92±3%
[3]; 24 h, 5 μM DBT
  Percent Viable Cells: 92±2%
[3]; 48 h, 0.05 μM DBT
  Percent Viable Cells: 93±4%
[3]; 48 h, 0.1 μM DBT
  Percent Viable Cells: 95±3%
[3]; 48 h, 0.25 μM DBT
  Percent Viable Cells: 92±5%
[3]; 48 h, 0.5 μM DBT
  Percent Viable Cells: 94±3%
[3]; 48 h, 1 μM DBT
  Percent Viable Cells: 95±2%
[3]; 48 h, 2.5 μM DBT
  Percent Viable Cells: 72±10 %
[3]; 48 h, 5 μM DBT
  Percent Viable Cells: 73±17%
[3]; 6 day, 0.05 μM DBT
  Percent Viable Cells: 51±18%
[3]; 6 day, 0.1 μM DBT
  Percent Viable Cells: 65±22%
[3]; 6 day, 0.25 μM DBT
  Percent Viable Cells: 55±33%
[3]; 6 day, 0.5 μM DBT
  Percent Viable Cells: 50±5%
[3]; 6 day, 1 μM DBT
  Percent Viable Cells: 57±9%
[3]; 6 day, 2.5 μM DBT
  Percent Viable Cells: 34±8 %
[3]; 6 day, 5 μM DBT
  Percent Viable Cells: 35±20%
[3]; granulocytes alone, 24 h, any of the DBT exposures
  effect on viability: not affected
[4]; 24 h, across donors
  average of the maximum fold increase in IL-β secretion: 3.2 fold
[4]; 0.05 μM DBT
  Interleukin 1 beta secreted: 120533 ± 8211 pg/mL
[4]; 0.1 μM DBT
  Interleukin 1 beta secreted: 107467 ± 4636 pg/mL
[4]; 0.25 μM DBT
  Interleukin 1 beta secreted: 137333 ± 3926 pg/mL
[4]; 0.5 μM DBT
  Interleukin 1 beta secreted: 32400 ± 1833 pg/mL
